Reference: ChEMBL document CHEMBL5724801, “EUbOPEN Chemogenomics Library - Multiplex” (2024)
Values joined by “and” are separate entries in the source; they are usually repeats but may differ in a detail not shown here. Identical values can stand only once.

Tested on: U2OS
Assay: Multiplex assay against U2OS
Format: toxicity, cell-based
Conditions: human, 12 h, 1 µM, compound concentration 1 uM
Outline: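 Tubulin, mitochondrial-mass and membrane-permeability phenotypes are per cents of healthy-nucleus cells. Cells were gated by CellPathfinder machine learning into Hoechst high-intensity objects or normal cells, normal cells into healthy, pyknosed or fragmented nuclei, and pyknosed cells into mitotic or apoptotic. Before that, live cells stained at seeding with Hoechst33342, BioTracker Green Microtubule Cytoskeleton Dye, MitoTracker Red and Annexin V Alexa Fluor 680 were imaged on a CQ1 microscope at 37°C and 5% CO2 after compound addition.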

Compound | Population Apoptotic (%) | Population Fragmented Nuclei (%) | Population Healthy Nuclei (%) | Population Hoechst High Intensity Objects (%) | Population Membrane Permeable-Phenotype (%) | Population Mitochondria Different-Phenotype (%) | Population Normal (%) | Population Pyknosed Nuclei (%) | Population Tubulin-Different-Phenotype (%) | Total Cell Count
Cc1ccc(OCC(O)C(C)NC(C)C)c2c1CCC2.Cl (stereo not given) | 63% and 90% | 19% and 11% | 66% and 79% | 2% and 1% | 8% and 7% | 3% and 2% | 97% and 98% | 13% and 8% | 4% and 2% | 222 and 129
COc1cc(OC2CCN(C(C)=O)CC2)ccc1C(=O)N1CCC(N2C(=O)OCc3ccccc32)CC1 | 50% and 66% | 22% and 20% | 67% and 69% | 0% | 5% and 11% | 3% and 7% | 99% | 9% | 3% and 8% | 233 and 130
C[C@H](NC(=O)CNC(=O)c1cccc(Cl)c1)c1ccccc1 | 78% and 71% | 26% and 20% | 61% and 68% | 3% | 6% and 8% | 4% and 2% | 96% | 12% and 11% | 2% | 242 and 124
Cc1cc(=O)n(C)c2cc(N3C(=O)CC[C@H](NS(=O)(=O)CC(C)C)[C@H]3c3ccc(Cl)cc3)ccc12 | 87% and 63% | 24% and 21% | 66% and 68% | 3% and 1% | 3% and 2% | 1% and 2% | 96% and 98% | 9% and 10% | 1% | 263 and 110

Same assay, conditions: human, 12 h, 1 µM, compound concentration 1 uM

Compound | Population Mitotic Cells (%)
COc1cc(OC2CCN(C(C)=O)CC2)ccc1C(=O)N1CCC(N2C(=O)OCc3ccccc32)CC1 | 50% and 33%
C[C@H](NC(=O)CNC(=O)c1cccc(Cl)c1)c1ccccc1 | 21% and 28%
Cc1cc(=O)n(C)c2cc(N3C(=O)CC[C@H](NS(=O)(=O)CC(C)C)[C@H]3c3ccc(Cl)cc3)ccc12 | 12% and 36%

Same assay, conditions: human, 12 h, 10 µM, compound concentration 10 uM

Compound | Population Apoptotic (%) | Population Fragmented Nuclei (%) | Population Healthy Nuclei (%) | Population Hoechst High Intensity Objects (%) | Population Membrane Permeable-Phenotype (%) | Population Mitochondria Different-Phenotype (%) | Population Mitotic Cells (%) | Population Normal (%) | Population Pyknosed Nuclei (%) | Population Tubulin-Different-Phenotype (%)
Cc1ccc(OCC(O)C(C)NC(C)C)c2c1CCC2.Cl (stereo not given) | 61% and 80% | 30% and 11% | 52% and 81% | 5% and 0% | 14% and 9% | 17% and 22% | 38% and 20% | 94% and 99% | 16% and 7% | 8% and 9%
COc1cc(OC2CCN(C(C)=O)CC2)ccc1C(=O)N1CCC(N2C(=O)OCc3ccccc32)CC1 | 72% and 87% | 23% and 13% | 62% and 77% | 6% and 1% | 18% and 21% | 6% and 10% | 27% and 12% | 93% and 98% | 13% and 9% | 12% and 13%
C[C@H](NC(=O)CNC(=O)c1cccc(Cl)c1)c1ccccc1 | 68% and 66% | 24% and 13% | 63% and 82% | 2% and 0% | 9% and 2% | 3% | 31% and 33% | 97% and 100% | 11% and 4% | 4% and 2%
Cc1cc(=O)n(C)c2cc(N3C(=O)CC[C@H](NS(=O)(=O)CC(C)C)[C@H]3c3ccc(Cl)cc3)ccc12 | 57% | 21% and 16% | 55% and 60% | 5% and 3% | 63% and 35% | 44% and 68% | 42% | 94% and 96% | 23% | 65% and 60%

Same assay, conditions: human, 12 h, 10 µM, compound concentration 10 uM

Compound | Total Cell Count
Cc1ccc(OCC(O)C(C)NC(C)C)c2c1CCC2.Cl (stereo not given) | 215 and 137
COc1cc(OC2CCN(C(C)=O)CC2)ccc1C(=O)N1CCC(N2C(=O)OCc3ccccc32)CC1 | 228 and 85
C[C@H](NC(=O)CNC(=O)c1cccc(Cl)c1)c1ccccc1 | 198 and 150
Cc1cc(=O)n(C)c2cc(N3C(=O)CC[C@H](NS(=O)(=O)CC(C)C)[C@H]3c3ccc(Cl)cc3)ccc12 | 240 and 83

Same assay, conditions: human, 24 h, 1 µM, compound concentration 1 uM

Compound | Population Apoptotic (%) | Population Fragmented Nuclei (%) | Population Healthy Nuclei (%) | Population Hoechst High Intensity Objects (%) | Population Membrane Permeable-Phenotype (%) | Population Mitochondria Different-Phenotype (%) | Population Mitotic Cells (%) | Population Normal (%) | Population Pyknosed Nuclei (%) | Population Tubulin-Different-Phenotype (%)
Cc1ccc(OCC(O)C(C)NC(C)C)c2c1CCC2.Cl (stereo not given) | 88% and 93% | 14% and 15% | 75% and 73% | 0% and 1% | 5% and 3% | 3% and 5% | 11% and 6% | 100% and 98% | 10% | 4% and 0%
COc1cc(OC2CCN(C(C)=O)CC2)ccc1C(=O)N1CCC(N2C(=O)OCc3ccccc32)CC1 | 82% and 76% | 20% and 22% | 71% and 68% | 1% | 3% and 7% | 2% and 5% | 17% and 23% | 98% | 8% | 2% and 3%
C[C@H](NC(=O)CNC(=O)c1cccc(Cl)c1)c1ccccc1 | 79% and 88% | 19% | 71% and 69% | 2% | 7% and 4% | 2% and 4% | 20% and 11% | 97% | 8% and 10% | 2% and 0%
Cc1cc(=O)n(C)c2cc(N3C(=O)CC[C@H](NS(=O)(=O)CC(C)C)[C@H]3c3ccc(Cl)cc3)ccc12 | 74% and 82% | 20% and 18% | 68% and 69% | 3% and 1% | 6% and 9% | 3% and 2% | 25% and 17% | 96% and 98% | 11% | 4% and 6%

Same assay, conditions: human, 24 h, 1 µM, compound concentration 1 uM

Compound | Total Cell Count
Cc1ccc(OCC(O)C(C)NC(C)C)c2c1CCC2.Cl (stereo not given) | 255 and 155
COc1cc(OC2CCN(C(C)=O)CC2)ccc1C(=O)N1CCC(N2C(=O)OCc3ccccc32)CC1 | 288 and 163
C[C@H](NC(=O)CNC(=O)c1cccc(Cl)c1)c1ccccc1 | 275 and 168
Cc1cc(=O)n(C)c2cc(N3C(=O)CC[C@H](NS(=O)(=O)CC(C)C)[C@H]3c3ccc(Cl)cc3)ccc12 | 322 and 146

Same assay, conditions: human, 24 h, 10 µM, compound concentration 10 uM

Compound | Population Apoptotic (%) | Population Fragmented Nuclei (%) | Population Healthy Nuclei (%) | Population Hoechst High Intensity Objects (%) | Population Membrane Permeable-Phenotype (%) | Population Mitochondria Different-Phenotype (%) | Population Mitotic Cells (%) | Population Normal (%) | Population Pyknosed Nuclei (%) | Population Tubulin-Different-Phenotype (%)
Cc1ccc(OCC(O)C(C)NC(C)C)c2c1CCC2.Cl (stereo not given) | 82% and 92% | 26% and 14% | 56% and 77% | 3% and 2% | 10% and 12% | 17% and 11% | 17% and 7% | 96% and 97% | 17% and 8% | 4% and 6%
COc1cc(OC2CCN(C(C)=O)CC2)ccc1C(=O)N1CCC(N2C(=O)OCc3ccccc32)CC1 | 81% and 71% | 21% and 12% | 60% and 80% | 5% and 2% | 9% and 10% | 9% and 3% | 18% and 28% | 94% and 97% | 18% and 7% | 4% and 6%
C[C@H](NC(=O)CNC(=O)c1cccc(Cl)c1)c1ccccc1 | 90% and 71% | 24% and 12% | 61% and 83% | 1% | 6% and 4% | 4% and 2% | – | 98% | 13% and 3% | 2% and 3%
Cc1cc(=O)n(C)c2cc(N3C(=O)CC[C@H](NS(=O)(=O)CC(C)C)[C@H]3c3ccc(Cl)cc3)ccc12 | 71% and 81% | 20% and 26% | 56% and 62% | 5% and 2% | 25% and 36% | 40% and 59% | 28% and 18% | 94% and 97% | 23% and 10% | 28% and 50%

Same assay, conditions: human, 24 h, 10 µM, compound concentration 10 uM

Compound | Total Cell Count
Cc1ccc(OCC(O)C(C)NC(C)C)c2c1CCC2.Cl (stereo not given) | 230 and 172
COc1cc(OC2CCN(C(C)=O)CC2)ccc1C(=O)N1CCC(N2C(=O)OCc3ccccc32)CC1 | 250 and 99
C[C@H](NC(=O)CNC(=O)c1cccc(Cl)c1)c1ccccc1 | 239 and 189
Cc1cc(=O)n(C)c2cc(N3C(=O)CC[C@H](NS(=O)(=O)CC(C)C)[C@H]3c3ccc(Cl)cc3)ccc12 | 262 and 108

Same assay, conditions: human, 48 h, 1 µM, compound concentration 1 uM

Compound | Population Apoptotic (%) | Population Fragmented Nuclei (%) | Population Healthy Nuclei (%) | Population Hoechst High Intensity Objects (%) | Population Membrane Permeable-Phenotype (%) | Population Mitochondria Different-Phenotype (%) | Population Mitotic Cells (%) | Population Normal (%) | Population Pyknosed Nuclei (%) | Population Tubulin-Different-Phenotype (%)
Cc1ccc(OCC(O)C(C)NC(C)C)c2c1CCC2.Cl (stereo not given) | 88% and 80% | 14% and 20% | 73% and 69% | 0% and 2% | 6% and 5% | 4% and 3% | 11% and 20% | 99% and 97% | 12% and 10% | 3% and 2%
COc1cc(OC2CCN(C(C)=O)CC2)ccc1C(=O)N1CCC(N2C(=O)OCc3ccccc32)CC1 | 80% and 65% | 17% and 23% | 77% and 66% | 3% | 3% and 10% | 1% and 5% | 19% and 35% | 96% | 5% and 9% | 2% and 4%
C[C@H](NC(=O)CNC(=O)c1cccc(Cl)c1)c1ccccc1 | 74% and 100% | 18% and 17% | 71% and 70% | 3% and 2% | 6% and 4% | 3% | 25% and 0% | 96% and 97% | 10% and 11% | 1% and 2%
Cc1cc(=O)n(C)c2cc(N3C(=O)CC[C@H](NS(=O)(=O)CC(C)C)[C@H]3c3ccc(Cl)cc3)ccc12 | 77% and 95% | 14% and 15% | 73% | 1% | 4% and 6% | 3% and 5% | – | 98% | 11% and 10% | 2% and 4%

Same assay, conditions: human, 48 h, 1 µM, compound concentration 1 uM

Compound | Total Cell Count
Cc1ccc(OCC(O)C(C)NC(C)C)c2c1CCC2.Cl (stereo not given) | 377 and 202
COc1cc(OC2CCN(C(C)=O)CC2)ccc1C(=O)N1CCC(N2C(=O)OCc3ccccc32)CC1 | 388 and 213
C[C@H](NC(=O)CNC(=O)c1cccc(Cl)c1)c1ccccc1 | 401 and 205
Cc1cc(=O)n(C)c2cc(N3C(=O)CC[C@H](NS(=O)(=O)CC(C)C)[C@H]3c3ccc(Cl)cc3)ccc12 | 508 and 199

Same assay, conditions: human, 48 h, 10 µM, compound concentration 10 uM

Compound | Population Apoptotic (%) | Population Fragmented Nuclei (%) | Population Healthy Nuclei (%) | Population Hoechst High Intensity Objects (%) | Population Membrane Permeable-Phenotype (%) | Population Mitochondria Different-Phenotype (%) | Population Mitotic Cells (%) | Population Normal (%) | Population Pyknosed Nuclei (%) | Population Tubulin-Different-Phenotype (%)
Cc1ccc(OCC(O)C(C)NC(C)C)c2c1CCC2.Cl (stereo not given) | 82% and 77% | 23% and 15% | 63% and 73% | 4% and 0% | 12% and 7% | 12% and 4% | 17% and 22% | 95% and 99% | 13% and 11% | 6% and 3%
COc1cc(OC2CCN(C(C)=O)CC2)ccc1C(=O)N1CCC(N2C(=O)OCc3ccccc32)CC1 | 81% and 100% | 19% and 17% | 66% and 78% | 5% and 1% | 5% and 14% | 4% and 6% | 18% and 0% | 95% and 98% | – | 3% and 8%
C[C@H](NC(=O)CNC(=O)c1cccc(Cl)c1)c1ccccc1 | 81% and 100% | 19% and 12% | 73% and 80% | 2% and 1% | 6% and 4% | 2% and 1% | 18% and 0% | 97% and 98% | 7% | 4% and 1%
Cc1cc(=O)n(C)c2cc(N3C(=O)CC[C@H](NS(=O)(=O)CC(C)C)[C@H]3c3ccc(Cl)cc3)ccc12 | 84% and 71% | 25% and 21% | 51% and 60% | 6% and 5% | 15% and 30% | 15% and 35% | 15% and 28% | 93% and 94% | 22% and 18% | 10% and 23%

Same assay, conditions: human, 48 h, 10 µM, compound concentration 10 uM

Compound | Total Cell Count
Cc1ccc(OCC(O)C(C)NC(C)C)c2c1CCC2.Cl (stereo not given) | 306 and 246
COc1cc(OC2CCN(C(C)=O)CC2)ccc1C(=O)N1CCC(N2C(=O)OCc3ccccc32)CC1 | 320 and 130
C[C@H](NC(=O)CNC(=O)c1cccc(Cl)c1)c1ccccc1 | 311 and 279
Cc1cc(=O)n(C)c2cc(N3C(=O)CC[C@H](NS(=O)(=O)CC(C)C)[C@H]3c3ccc(Cl)cc3)ccc12 | 331 and 120
